Test results: ChEMBL document CHEMBL3865838, “Ceylonamides A-F, Nitrogenous Spongian Diterpenes That Inhibit RANKL-Induced Osteoclastogenesis, from the Marine Sponge Spongia ceylonensis” (J Nat Prod, 2016)
Activity calls are given as the source filed them. The rule behind the calls is not given here.

Legend:
[1] = Inhibition of RANKL-stimulated osteoclastogenesis in mouse RAW264 cells assessed as reduction in TRAP activity after 4 days in presence of RANKL; assay type: functional, cell-based
Method in brief: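 Murine RAW264 cells differentiated with RANKL (50 ng/mL) for 4 days, with or without compound at a range of concentrations. TRAP activity was read as absorbance at 405 nm, and the IC50 was taken from inhibition of RANKL-induced TRAP up-regulation. Cytotoxicity toward RAW264 cells was also checked.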

[2] = Cytotoxicity against mouse RAW264 cells assessed as cell survival at 5 uM relative to control; assay type: toxicity; conditions: read-out: Survival
[3] = test system: RAW264; test: Inhibition of RANKL-stimulated osteoclastogenesis in mouse RAW264 cells assessed reduction in TRAP-positive multinucleated cells at 20 uM after 4 days in presence of RANKL by TRAP-staining based microscopic analysis; assay type: functional, cell-based
Method in brief: (§1)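 RAW264 cells were treated with RANKL (50 ng/mL) plus compound at 10 or 20 μM, or without compound, for 4 days. They were then stained with TRAP-staining solution, which stains positive cells red. TRAP-positive multinuclear cells (≥3 nuclei) were counted by microscopy.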

[4] = test system: RAW264; test: Inhibition of RANKL-stimulated osteoclastogenesis in mouse RAW264 cells assessed reduction in TRAP-positive multinucleated cells at 10 uM after 4 days in presence of RANKL by TRAP-staining based microscopic analysis; assay type: functional, cell-based; method in brief: as §1

CC(C)CCN1CC2=C(CC[C@@H]3[C@@]4(C)CCC[C@](C)(C(=O)O)[C@@H]4CC[C@@]23C)C1=O
IC50 [1]: 18 µM
viability at 5 µM [2]: 87%
inhibition [3]: Active

C[C@]12CCC[C@](C)(C(=O)O)[C@@H]1CC[C@@]1(C)C3=C(CC[C@H]21)CNC3=O
IC50 [1]: > 50 µM
viability at 5 µM [2]: 100%

CC(C)CN1CC2=C(CC[C@@H]3[C@@]4(C)CCC[C@](C)(C(=O)O)[C@@H]4CC[C@@]23C)C1=O
IC50 [1]: > 50 µM
viability at 5 µM [2]: 100%

C[C@]12CC(=O)[C@@H](O)[C@](C)(CO)[C@@H]1CC[C@@]1(C)c3cocc3CC[C@H]21 [SPONGIADIOL]
IC50 [1]: > 50 µM
viability at 5 µM [2]: 97%

CC(C)CN1CC2=C(C1=O)[C@]1(C)CC[C@@H]3[C@](C)(CCC[C@]3(C)C(=O)O)[C@H]1CC2
IC50 [1]: > 50 µM
viability at 5 µM [2]: 100%

C[C@]12CCC[C@](C)(C(=O)O)[C@@H]1CC[C@@]1(C)C3=C(CC[C@H]21)C(=O)N(CCc1ccccc1)C3
IC50 [1]: 13 µM
viability at 5 µM [2]: 100%
inhibition [4]: Active

CC(C)CCN1CC2=C(C1=O)[C@]1(C)CC[C@@H]3[C@](C)(CCC[C@]3(C)C(=O)O)[C@H]1CC2
IC50 [1]: > 50 µM
viability at 5 µM [2]: 100%

C[C@]12CCC[C@](C)(C(=O)O)[C@@H]1CC[C@@]1(C)c3cocc3CC[C@H]21
IC50 [1]: > 50 µM
viability at 5 µM [2]: 100%

C[C@]12C[C@@H](O)C(=O)[C@](C)(CO)[C@@H]1CC[C@@]1(C)c3cocc3CC[C@H]21 [ISOSPONGIADIOL]
IC50 [1]: > 50 µM
viability at 5 µM [2]: 96%

C[C@]12CCC[C@](C)(C(=O)O)[C@@H]1CC[C@@]1(C)C3=C(CC[C@H]21)CN(CCc1ccccc1)C3=O
IC50 [1]: > 50 µM
viability at 5 µM [2]: 97%

CO[C@H]1O[C@@H](OC)C2=C1CC[C@@H]1[C@@]3(C)CCC[C@](C)(C(=O)O)[C@@H]3CC[C@@]21C
IC50 [1]: > 50 µM
viability at 5 µM [2]: 98%
